This passage reports inhibition and Activity results from ChEMBL document CHEMBL5104224, “Alkyltriphenylphosphonium turns naphthoquinoneimidazoles into potent membrane depolarizers against mycobacteria” (RSC Med Chem, 2022).

Assay [1] concerns Mycobacterium tuberculosis variant bovis. As to the kind of experiment: Inhibition of ATP synthesis in Mycobacterium bovis BCG ATCC 35734 assessed as reduction in ATP level at 4 x MIC90 incubated for 15 mins by BacTiter-Glo microbial luminescence assay. The class given is functional. An outline of the steps:
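Mid-log BCG diluted to OD600 0.1 in complete 7H9 and treated at 4× MIC90. At each time point, culture mixed 1:1 with BacTiter-Glo reagent for 15 min at room temperature in the dark and luminescence read. Background (media + reagent) subtracted. ATP quantified from a calibration curve of 0.1–100 nM ATP in 7H9. Rifampicin negative control.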

Assay [2] relates to Cell membrane. As to the kind of experiment: Induction of cell membrane depolarization in Mycobacterium bovis BCG ATCC 35734 assessed as loss in mitochondrial membrane potential at 4 x MIC90 incubated for 24 hrs by DiOC2(3) dye based fluorescence assay. The class given is subcellular. The following applies: Mycobacterium tuberculosis variant bovis. The essentials:
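Aliquots taken at selected times and stained with DiOC2(3) (BacLight membrane potential kit). Depolarization read as a fall in red/green fluorescence ratio. CCCP 5 μM positive control, rifampicin 0.08 μM negative control.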

For assay [3], the system named is Cell membrane. As to the kind of experiment: Induction of cell envelope stress in Mycobacterium bovis BCG ATCC 35734 expressing piniBAC RFP at 4 x MIC90 after 24 hrs by fluorescence analysis. The class given is subcellular. The following applies: Mycobacterium tuberculosis variant bovis. An outline of the steps:
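Recombinant M. bovis BCG-piniBAC-RFP at OD600 0.2, incubated with compound for 24 h. Red fluorescence (Ex 587/Em 630 nm) normalized to OD600 to reflect promoter induction. INH (0.1–50 μM) positive control.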

Active and inactive are the calls of the source. No cut-off for these calls is given here.

Turning to `CCCCCCC[P+](c1ccccc1)(c1ccccc1)c1ccccc1`, the inhibition result in assay [1] is “Active”. For the same compound, the result in the assay with Cell membrane [2] was Active.
`NNC(=O)c1ccncc1`: the outcome in the assay with Cell membrane [3] was Active.
For `CCCCCCCCCCC[P+](c1ccccc1)(c1ccccc1)c1ccccc1`, in assay [1], the inhibition entry is “Active”. In the assay with Cell membrane [2], the result was Active.
Regarding `Cc1nc2c(n1CCCCCCCCC[P+](c1ccccc1)(c1ccccc1)c1ccccc1)C(=O)c1ccccc1C2=O`, the inhibition entry in assay [1] is “Active”. Also, the result in the assay with Cell membrane [2] was Active.
For the compound `Cc1nc2c(n1CCCCCCCCCCC[P+](c1ccccc1)(c1ccccc1)c1ccccc1)C(=O)c1ccccc1C2=O`, in assay [1], the inhibition result is “Active”. Moreover, the result in the assay on Cell membrane [2] was Active.
